Test results taken from ChEMBL document CHEMBL4725354 (J Med Chem, 2020).
Each block holds one molecule with its values, some of them ahead of it.

What was measured:
[1] = Growth inhibition of MDCK2 cells over expressing human ABCG2 after 72 hrs by MTT assay; format: ADME, cell-based, Canis lupus familiaris, MDCK-II; details: dog, MDCK2 cells overexpressing human ABCG2
Procedure, shortened: (§1)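 MTT viability assay. Compound dilutions in culture medium (3.2 to 1000 µM as prepared). About 2,000 cells per well, 72 h at 37 °C, 5% CO2. Culture medium set as 100% and 10% DMSO as 0% viability. MTT added for 1 h, formazan dissolved in DMSO, absorbance read at 570 nm with 690 nm background. GI50 from nonlinear regression of absorbance vs log concentration; at least three independent experiments, duplicates, mean ± SEM.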

[2] = target: T1, Broad substrate specificity ATP-binding cassette transporter ABCG2 (Homo sapiens, UniProt Q9UNQ0); experiment: Inhibition of human ABCG2 expressed in MDCK2 cells co-expressing GFP preincubated for 30 mins followed by Hoechst 33342 addition and measured every 60 sec for 120 mins by fluorescence assay; format: cell-based, MDCK-II
T1 sequence (Q9UNQ0 whole entry): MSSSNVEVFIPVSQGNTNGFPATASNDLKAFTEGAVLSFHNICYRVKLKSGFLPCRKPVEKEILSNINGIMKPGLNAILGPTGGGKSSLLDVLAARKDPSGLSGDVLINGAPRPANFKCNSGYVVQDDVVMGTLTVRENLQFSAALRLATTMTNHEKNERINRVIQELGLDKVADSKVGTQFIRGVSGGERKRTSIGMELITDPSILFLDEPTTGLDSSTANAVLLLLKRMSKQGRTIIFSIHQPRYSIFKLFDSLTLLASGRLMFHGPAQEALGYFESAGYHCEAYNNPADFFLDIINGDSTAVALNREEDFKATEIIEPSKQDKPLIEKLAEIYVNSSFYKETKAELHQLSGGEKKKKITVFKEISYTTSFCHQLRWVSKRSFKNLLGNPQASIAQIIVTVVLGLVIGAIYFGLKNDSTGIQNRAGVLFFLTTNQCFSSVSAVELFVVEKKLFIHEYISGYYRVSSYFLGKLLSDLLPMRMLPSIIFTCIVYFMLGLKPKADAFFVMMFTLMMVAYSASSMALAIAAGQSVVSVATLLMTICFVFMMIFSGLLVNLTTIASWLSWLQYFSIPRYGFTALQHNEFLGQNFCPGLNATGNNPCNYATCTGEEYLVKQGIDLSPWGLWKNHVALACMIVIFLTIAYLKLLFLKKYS
Procedure, shortened: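 MDCK II cells transfected with human ABCG2 cDNA C-terminally fused to GFP. Hoechst 33342 added at 1 µM final. Fluorescence (ex 355, em 460 nm) read every 60 s for 120 min. Steady-state means vs log concentration fitted by 3- or 4-parameter logistic to give IC50.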

[3] = target: T1, Broad substrate specificity ATP-binding cassette transporter ABCG2; experiment: Inhibition of human ABCG2-mediated multidrug resistance in MDCK2 cells assessed as potentiation of SN-38-induced cytotoxicity by measuring time need to achieve half maximal cell death at 10 to 50 nM measured up to 7 days by MTT assay; format: cell-based; details: mdck-ii, 168 h, dose 10-50 nM, time <=7 day
Procedure, shortened: (§2)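 Time-dependent reversal in ABCG2-GFP MDCK II cells: SN-38 at 0.5 µM with modulator at 0, 10, 25 or 50 nM. Seeding density decreased with assay day (10,000 cells for day 1 down to 200 for day 7). MTT viability read daily for 7 days. Results normalised to medium-only cells or to SN-38 alone. Curve inflection points plotted vs modulator concentration to derive tmax, tmin, ctmin and c½tmax. Triplicates, at least three experiments; multiple t-test.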

[4] = target: T2, ABCG2 (Homo sapiens, UniProt Q9UNQ0); experiment: Inhibition of human ABCG2 expressed in MDCK2 cells co-expressing GFP preincubated for 15 mins followed by pheophorbideA addition and measured after 2 hrs by flow cytometric analysis relative to control; format: cell-based, MDCK-II; details: probe pheophorbide A, read-out: Imax
T2 sequence (Q9UNQ0 whole entry): T1 sequence (Q9UNQ0 whole entry)

[5] = target: T1, Broad substrate specificity ATP-binding cassette transporter ABCG2; experiment: Inhibition of human ABCG2-mediated multidrug resistance in MDCK2 cells assessed as potentiation of SN-38-induced cytotoxicity at 10 nM after 7 days by MTT assay relative to SN-38 alone; format: cell-based; details: mdck-ii, 168 h, 0.01 µM, time 7 day; procedure, shortened: as §2
[6] = system: MDCK-II; experiment: Cytotoxicity against MDCK2 cells assessed as reduction in cell viability at 10 uM after 72 hrs by MTT assay; format: cell-based, Canis lupus familiaris; details: dog
Procedure, shortened: (§3)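 Single-concentration screen at 10 µM in MDCK II BCRP and parental MDCK II cells. MTT assay, 72 h at 37 °C, 5% CO2. Viability referenced to culture medium (100%) and 10% DMSO (0%). Mean ± SEM of at least three independent experiments with duplicates.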

[7] = Down regulation of ABCG2 in MDCK2 cells at 10 nM after 7 days by Western blot analysis; format: functional, Canis lupus familiaris, MDCK-II; details: time 7 day
Procedure, shortened: (§4)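 ABCG2-GFP MDCK II cells seeded in T25 flasks (86,000 for 4 days, 17,200 for 7 days). Exposed to modulator (10 nM) and/or SN-38 (0.5 µM) for 4 or 7 days. 15 µg protein run on stain-free 10% SDS-PAGE and transferred to PVDF. Probed with BXP-21 (1:200, overnight, 4 °C) and HRP secondary, ECL detection. Bands normalised to total protein and to the untreated control; one-sample t-test.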

[8] = target: T1, Broad substrate specificity ATP-binding cassette transporter ABCG2; experiment: Inhibition of human ABCG2-mediated multidrug resistance in MDCK2 cells assessed as potentiation of SN-38-induced cytotoxicity by measuring half-maximal cell death acceleration at 10 to 50 nM measured at 5.75 days by MTT assay; format: cell-based, MDCK-II; details: dose 10-50 nM, time 5.7 day; read-out: Activity
Procedure, shortened: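 MDCK II cells transfected with human ABCG2–GFP were exposed to SN-38 at 0.5 µM final, alone or with modulator at 0, 10, 25 or 50 nM. Cells were seeded at 10,000 down to 200 per well according to read-out day and kept at 37 °C, 5% CO2. MTT viability was read daily for 7 days. Inflection points of the viability–time curves were regressed against modulator concentration. At least 3 independent experiments, triplicates.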

[9] = target: T2, ABCG2; experiment: Inhibition of human ABCG2 expressed in MDCK2 cells co-expressing GFP preincubated for 30 mins followed by Hoechst 33342 addition and measured every 60 sec for 120 mins by fluorescence assay relative to control; format: cell-based, MDCK-II; details: probe Hoechst 33342, read-out: Imax
Procedure, shortened: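 MDCK II cells transfected with human ABCG2 cDNA C-terminally fused to GFP. Steady-state means vs log concentration fitted by 3- or 4-parameter logistic to give IC50.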

[10] = system: ABCG2; experiment: Therapeutic ratio of GI50 for Growth inhibition of MDCK2 cells over expressing human ABCG2 to IC50 for inhibition of human ABCG2 expressed in MDCK2 cells co-expressing GFP preincubated for 15 mins followed by pheophorbideA addition and measured after 2 hrs by flow cytometric analysis; format: toxicity, cell-based; details: dog, MDCK2 cells overexpressing human ABCG2, probe pheophorbide A; read-out: TI
[11] = target: T1, Broad substrate specificity ATP-binding cassette transporter ABCG2; experiment: Inhibition of human ABCG2 expressed in MDCK2 cells co-expressing GFP preincubated for 15 mins followed by pheophorbideA addition and measured after 2 hrs by flow cytometric analysis; format: cell-based, MDCK-II
Procedure, shortened: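 Pheophorbide A added to 0.5 µM final and incubated 2 h. Read by flow cytometry (ex 488, em 695/50 nm); GFP expression checked at 525/30 nm. IC50 from 3- or 4-parameter logistic fit.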

[12] = Effect on total ABCG2 in MDCK2 cells at 10 nM after 4 to 7 days in presence of SN-38 by Western blot analysis; format: ADME, cell-based, Canis lupus familiaris; details: dog, mdck-ii, 0.01 µM, time 4-7 day; procedure, shortened: as §4
[13] = Growth inhibition of MDCK2 cells after 72 hrs by MTT assay; format: cell-based, Canis lupus familiaris, MDCK-II; details: dog; procedure, shortened: as §1
[14] = Down regulation of ABCG2 in MDCK2 cells at 10 nM after 4 days by Western blot analysis; format: functional, Canis lupus familiaris, MDCK-II; details: time 4 day; procedure, shortened: as §4
[15] = target: T1, Broad substrate specificity ATP-binding cassette transporter ABCG2; experiment: Inhibition of human ABCG2-mediated multidrug resistance in MDCK2 cells assessed as potentiation of SN-38-induced cytotoxicity at 10 to 50 nM measured up to 7 days by MTT assay; format: cell-based; details: mdck-ii, 168 h, dose 10-50 nM, time <=7 day; procedure, shortened: as §2
[16] = system: ABCG2; experiment: Therapeutic ratio of GI50 for Growth inhibition of MDCK2 cells over expressing human ABCG2 to IC50 for inhibition of human ABCG2 expressed in MDCK2 cells co-expressing GFP preincubated for 30 mins followed by Hoechst 33342 addition and measured every 60 sec for 120 mins by fluorescence assay; format: toxicity, cell-based; details: dog, MDCK2 cells overexpressing human ABCG2, probe Hoechst 33342; read-out: TI
[17] = target: T1, Broad substrate specificity ATP-binding cassette transporter ABCG2; experiment: Inhibition of human ABCG2-mediated multidrug resistance in MDCK2 cells assessed as potentiation of SN-38-induced cytotoxicity at 10 to 50 nM after 5 days by MTT assay; format: cell-based; details: mdck-ii, 120 h, dose 10-50 nM, time 5 day
[18] = system: MDCK-II; experiment: Cytotoxicity against MDCK2 cells over expressing human ABCG2 at 10 uM assessed as reduction in cell viability after 72 hrs by MTT assay; format: ADME, cell-based, Canis lupus familiaris; details: dog; procedure, shortened: as §3
[19] = system: ABCB1; experiment: Therapeutic ratio of GI50 for Growth inhibition of A2780/ADR cells over expressing human ABCB1 to IC50 for inhibition of human ABCB1 expressed in A2780/ADR cells preincubated for 30 mins followed by calcein AM addition and measured every 60 secs for 60 mins by fluorescence assay; details: A2780/ADR cells overexpressing human ABCB1, probe calcein AM
[20] = system: ABCG2; experiment: Therapeutic ratio of GI50 for growth inhibition of MDCK2 cells over expressing human ABCG2 to IC50 for inhibition of human ABCG2 expressed in MDCK2 cells co-expressing GFP; details: dog, MDCK2 cells overexpressing human ABCG2
[21] = Cytotoxicity against MDCK2 cells over expressing human ABCG2 assessed as reduction in cell viability after 72 hrs by MTT assay; format: ADME, cell-based, Canis lupus familiaris, MDCK-II; details: dog, MDCK2 cells overexpressing human ABCG2; procedure, shortened: as §1
[22] = system: ABCC1; experiment: Therapeutic ratio of GI50 for Growth inhibition of MDCK2 cells over expressing human ABCC1 to IC50 for inhibition of human ABCC1 expressed in MDCK2 cells preincubated for 30 mins followed by calcein AM addition and measured every 60 secs for 60 mins by fluorescence assay; details: dog, MDCK2 cells overexpressing human ABCC1, probe calcein AM
[23] = Cytotoxicity against MDCK cells over expressing ABCC1 assessed as reduction in cell viability after 72 hrs by MTT assay; format: ADME, cell-based, Canis lupus familiaris, MDCK-II; details: dog, MDCK cells overexpressing ABCC1; procedure, shortened: as §1
[24] = target: ATP-dependent translocase ABCB1 (Homo sapiens, UniProt P08183); experiment: Inhibition of human ABCB1 expressed in A2780/ADR cells preincubated for 30 mins followed by calcein AM addition and measured every 60 secs for 60 mins by fluorescence assay; format: cell-based
Procedure, shortened: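 ABCB1 in A2780/ADR cells (kept resistant by one passage in 1 µM doxorubicin every 10 passages). 30,000 cells per well in Krebs-HEPES buffer, preincubated 30 min at 37 °C with inhibitor. Calcein AM added from a 3.125 µM solution. Fluorescence (ex 485, em 520 nm) read every 60 s for 60 min. Initial linear slopes vs log concentration fitted to give IC50.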

[25] = Cytotoxicity against MDCK2 cells assessed as reduction in cell viability after 72 hrs by MTT assay; format: cell-based, Canis lupus familiaris, MDCK-II; details: dog; procedure, shortened: as §1
[26] = Cytotoxicity against human A2780 cells assessed as reduction in cell viability after 72 hrs by MTT assay
[27] = Cytotoxicity against human A2780/ADR cells over expressing ABCB1 assessed as reduction in cell viability after 72 hrs by MTT assay; format: ADME, cell-based; details: A2780/ADR cells overexpressing ABCB1; procedure, shortened: as §1

Sequence of ATP-dependent translocase ABCB1 (P08183 whole entry): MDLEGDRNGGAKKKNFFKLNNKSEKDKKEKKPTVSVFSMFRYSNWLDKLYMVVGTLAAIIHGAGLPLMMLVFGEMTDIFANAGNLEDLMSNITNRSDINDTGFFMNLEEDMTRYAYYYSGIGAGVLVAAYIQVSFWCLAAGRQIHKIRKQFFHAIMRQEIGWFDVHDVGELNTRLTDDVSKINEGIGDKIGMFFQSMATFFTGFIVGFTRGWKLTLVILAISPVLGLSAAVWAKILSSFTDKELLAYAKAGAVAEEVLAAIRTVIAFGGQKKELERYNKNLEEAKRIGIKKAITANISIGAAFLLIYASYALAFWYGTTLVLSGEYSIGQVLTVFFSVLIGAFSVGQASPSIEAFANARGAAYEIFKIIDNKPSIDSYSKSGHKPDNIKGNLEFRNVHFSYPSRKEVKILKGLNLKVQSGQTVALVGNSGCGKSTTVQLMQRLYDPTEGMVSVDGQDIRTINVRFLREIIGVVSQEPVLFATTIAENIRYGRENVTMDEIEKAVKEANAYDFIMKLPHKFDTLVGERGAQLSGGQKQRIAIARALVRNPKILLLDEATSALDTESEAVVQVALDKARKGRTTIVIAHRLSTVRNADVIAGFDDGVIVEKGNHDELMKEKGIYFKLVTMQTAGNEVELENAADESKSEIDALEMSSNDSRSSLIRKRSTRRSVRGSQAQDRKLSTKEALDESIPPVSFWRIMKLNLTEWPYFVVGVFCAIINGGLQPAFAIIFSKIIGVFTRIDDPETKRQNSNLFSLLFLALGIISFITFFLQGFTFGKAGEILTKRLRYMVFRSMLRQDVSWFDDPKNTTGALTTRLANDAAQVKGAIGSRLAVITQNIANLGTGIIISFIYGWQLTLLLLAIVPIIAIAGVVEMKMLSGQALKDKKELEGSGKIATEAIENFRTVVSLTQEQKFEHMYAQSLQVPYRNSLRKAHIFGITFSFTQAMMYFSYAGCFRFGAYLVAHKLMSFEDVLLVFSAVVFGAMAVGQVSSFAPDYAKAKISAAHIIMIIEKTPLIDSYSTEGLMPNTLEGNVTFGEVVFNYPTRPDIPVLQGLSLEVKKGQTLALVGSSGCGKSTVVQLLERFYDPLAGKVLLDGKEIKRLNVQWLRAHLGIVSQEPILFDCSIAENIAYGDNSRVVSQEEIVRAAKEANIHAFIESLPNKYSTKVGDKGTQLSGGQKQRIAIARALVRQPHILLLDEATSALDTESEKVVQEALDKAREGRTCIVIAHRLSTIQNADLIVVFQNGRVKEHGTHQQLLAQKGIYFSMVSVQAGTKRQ

SMILES: Cc1cc(Nc2ccc(C#N)c(C)c2)nc(-c2ccccc2)n1
GI50 at 72 h [1]: 15.7 µM
IC50 [2]: 0.0935 µM
Tmin [3]: 4.25 days
Emax at 2 h [4]: 76%
fold change (FC) [5]: 2
Activity [6]: Non-Toxic
Activity [7]: 24%
EC50 [8]: 0.0173 µM
Emax at 2 h [9]: 106%
selectivity ratio at 2 h [10]: 90
IC50 [11]: 0.175 µM
Activity [12]: Non-Toxic
GI50 at 72 h [13]: 15.7 µM
Activity [14]: 36%
inhibition (INH) [15]: Active
selectivity ratio [16]: 167
inhibition (INH) [17]: Active
Activity [18]: Non-Toxic

Emax at 2 h [4]: 79%
IC50 [24]: 5.13 µM
IC50 [11]: 0.151 µM
SMILES: Cc1cc(Nc2ccc3ncccc3c2)nc(-c2ccccc2)n1
selectivity ratio [19]: 5.6
selectivity ratio [20]: 279
GI50 at 72 h [21]: 42.1 µM
Activity [6]: Non-Toxic
selectivity ratio [22]: 4.9
GI50 at 72 h [23]: 35.4 µM
GI50 at 72 h [25]: 38.4 µM
GI50 at 72 h [26]: 22.6 µM
Activity [18]: Non-Toxic
GI50 at 72 h [27]: 28.9 µM
